According to PMC10166615 (Bioorganic & Medicinal Chemistry, 2023):

What was measured:
[1] = Liver microsomes metabolic stability, mouse; type: in vitro ADME
Procedure, shortened: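 Mouse liver microsomes at 0.5 mg/mL final protein in K/Mg buffer. Test compound went from a 10 mM stock in ACN into a 1.5 µM spiking solution containing 0.75 mg/mL microsomes. After 5 min pre-incubation at 37 °C, reactions were started with 6 mM NADPH stock. They were quenched with ACN containing internal standard at 0, 5, 15, 30 and 45 min, then shaken and centrifuged.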

[2] = Pharmacokinetics after p.o. and i.v. administration; type: in vivo; conditions: mouse
SARS-CoV-2 = assay: Antiviral activity in Vero E6 cells; type: cell-based; conditions: for antiviral activity relative to nirmatrelvir: EC50 against SARS-CoV-2 compared with nirmatrelvir
[3] = Liver microsomes metabolic stability, human; type: in vitro ADME

CC(C)(C)[C@H](NC(=O)C(F)(F)F)C(=O)N1C[C@H]2[C@@H]([C@H]1C(=O)N[C@H](C#N)C[C@@H]1CCNC1=O)C2(C)C [Nirmatrelvir, reference compound]
CLint scaled at 0.75 h, 1 µM [1]: 1180 mL/min/kg | clearance ([2]; male, plasma, iv, 10 mg/kg): 50.1 mL/min/kg

CC(C)(C)[C@H](NS(=O)(=O)C(F)(F)F)C(=O)N1C[C@H]2[C@@H]([C@H]1C(=O)N[C@H](C#N)C[C@@H]1CCNC1=O)C2(C)C [2b, (1R,2S,5S)-N-((S)-1-cyano-2-((S)-2-oxopyrrolidin-3-yl)ethyl)-3-((S)-3,3-dimethyl-2-((trifluoromethyl)sulfonamido)butanoyl)-6,6-dimethyl-3-azabicyclo[3.1.0]hexane-2-carboxamide]
antiviral activity relative to nirmatrelvir (SARS-CoV-2): 4 fold | CLint scaled at 0.75 h, 1 µM [3]: 2.67 mL/min/kg | metabolic stability (in words) [3]: stable | CLint scaled at 0.75 h, 1 µM [1]: 55.8 mL/min/kg | metabolic stability (in words) [1]: moderate metabolic stability | clearance ([2]; male, plasma, iv, 10 mg/kg): 41 mL/min/kg

CC(C)(C)[C@H](NC(=O)C(F)(F)F)C(=O)N1C[C@@H]2CCC[C@@H]2[C@H]1C(=O)N[C@H](C#N)C[C@@H]1CCNC1=O [1a, (1S,3aR,6aS)-N-((S)-1-cyano-2-((S)-2-oxopyrrolidin-3-yl)ethyl)-2-((S)-3,3-dimethyl-2-(2,2,2-trifluoroacetamido)butanoyl)octahydrocyclopenta[c]pyrrole-1-carboxamide]
RNA copy inhibition% (SARS-CoV-2; 1 μM compound, preliminary screening): 70% | antiviral activity relative to nirmatrelvir (SARS-CoV-2): 2 fold | CLint scaled at 1 µM [3]: 22 mL/min/kg | half-life at 1 µM [3]: 78.9 min | metabolic stability (in words) [3]: moderate metabolic stability | CLint scaled at 1 µM [1]: 368 mL/min/kg | half-life at 1 µM [1]: 14.8 min | metabolic stability (in words) [1]: susceptible to metabolic effects | AUC(0-inf) ([2]; male, plasma, iv, 10 mg/kg): 2670 ng·h/mL | AUC(0-t) ([2]; male, plasma, iv, 10 mg/kg): 2670 ng·h/mL | MRT inf ([2]; male, plasma, iv, 10 mg/kg): 14.4 min | clearance ([2]; male, plasma, iv, 10 mg/kg): 69.3 mL/min/kg | half-life ([2]; male, plasma, iv, 10 mg/kg): 66 min | bioavailability ([2]; male, plasma, oral, 20 mg/kg): 22.8% | AUC(0-inf) ([2]; male, plasma, po, 20 mg/kg): 1220 ng·h/mL | AUC(0-t) ([2]; male, plasma, po, 20 mg/kg): 1220 ng·h/mL | Cmax ([2]; male, plasma, po, 20 mg/kg): 1310 ng/mL | MRT inf ([2]; male, plasma, po, 20 mg/kg): 52.8 min | Tmax ([2]; male, plasma, po, 20 mg/kg): 25.2 min | half-life ([2]; male, plasma, po, 20 mg/kg): 60 min | Vss_obs ([2]; i.v. (10 mg/kg)): 1.011 L/kg
